Most compounds without a hit are left out; they make up all but 3.1% or so of the library.
ADAM17 inh – inhibitors of human ADAM17; AID 720648; 370,000 tested, 0.83% active; recombinant ADAM17, EDANS/DABCYL FRET peptide cleavage; inhibition, % at 6.95 µM;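 active means inhibition above the mean of compounds lying between control limits plus 3 SD, set per campaign, cut at about 8.5% in these data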
aDG glyco up – alpha-DG glycosylation activation. Pro5-aDG cells, alpha-DG glycosylation AlphaScreen (IIH6); 0% Pro5, 100% B10-LARGE cell signal. activation, % at 10 µM. 360,000 tested, 0.22% active;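 active means activation of at least 8% versus controls, or a plate z-score of at least 8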;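 further: Pro5 are CHO cells carrying HIG-tagged alpha-DG that lacks glycosylation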
ADAM10 inh – inhibitors of human ADAM10. inhibition, % at 7 µM. recombinant ADAM10, EDANS/DABCYL FRET peptide cleavage, 3 h. 370,000 tested, 0.62% active;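 active means inhibition above a per-campaign cutoff equal to the mean of compounds falling between control-based bounds plus 3 SD, cut at about 20% in these data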
MPTP block – inhibitors of mitochondrial permeability transition pore. inhibition, % at 10 µM. isolated mouse mitochondria, Ca2+ swelling absorbance, 30 min. 360,000 tested, 1.4% active. AID 602449;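 active means inhibition of 50% or more, scaled per plate between neutral and stimulator controls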
V-ATPase pHluor – alters yeast V-ATPase proton transport | S. cerevisiae, pHLuorin cytosolic pH fluorescence | response, % at 10 µM | 350,000 tested, 0.37% active; in the data active means response mostly above about 7.3%, no sharp cut-off; inactive means mostly below about 5.4%; further: actives read high
Hep lipid drop – modulators of hepatic lipid droplet formation | AID 1656 | 240,000 tested, 0.4% active | AML12 mouse hepatocytes, oleate lipid droplets, BODIPY imaging | inhibition, % at 6.5 µM;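 active means lipid droplet intensity inhibited by at least 50%, with more than 500 cells counted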
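Assay system: AML12 mouse liver cells | Compound: 6.5 µM single-point dosing | Schedule: Overnight exposure | Technique: Fluorescence imaging, 20x objective, two fields per well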
Hep lipid conf – confirmation of inhibitors of hepatic lipid droplet formation. shares compounds with Hep lipid drop. AML12 mouse hepatocytes, BODIPY lipid droplet imaging; droplets induced with 100 µM oleic acid. inhibition, % at 5.2 µM. 870 tested, 65% active. AID 463183;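 active means inhibition of lipid droplet metric at least 50%, with more than 300 cells in each of four replicates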
AML12 cytotox – counter-screen for cytotoxicity in AML12 mouse hepatocytes | z-score at 5 µM | shares compounds with Hep lipid drop | DAPI nuclear morphology cytotoxicity imaging; hits give high values; cells fed 100 µM oleate overnight | 870 tested, 3% active; in the data active means z-score above about 6.3;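 further: compound exposure lasted overnight at 37 °C before fixation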
AML12 tox conf – AML12 hepatocyte cytotoxicity, confirmed; shares compounds with Hep lipid drop; cytotoxicity, % at 50 µM; 530 tested, under 10 active; AID 463219; AML12 mouse hepatocyte viability, ATP luminescence; cells loaded with 100 µM oleic acid;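 active means cytotoxicity above 50% in each of four replicates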;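 further: compound exposure lasted overnight at 37 °C before the ATP read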
Hits are given with their value; - = inactive; . = not tested or not shown.

SMILES	ADAM17 inh	aDG glyco up	ADAM10 inh	MPTP block	V-ATPase pHluor	Hep lipid drop	Hep lipid conf	AML12 cytotox	AML12 tox conf
O=C(C1CCCN1S(=O)(=O)c1ccccc1[N+](=O)[O-])N1CCc2ccccc2C1 (stereo unspecified)	-	.	-	.	.	.	.	.	.
COc1cc(/C=C2/C(=O)N(c3ccc(C)c(C)c3)N=C2C)cc([N+](=O)[O-])c1O	-	-	-	-	-	-	.	.	.
CCCCCc1ccc(NC(=O)OCCN2C(=O)CCC23CCC(c2ccccc2)CC3)cc1 (stereo unspecified)	-	.	-	.	.	.	.	.	.
CCN(CC(=O)Nc1ccccc1C(F)(F)F)C(=O)c1cc(-c2cccs2)nn1-c1ccccc1	-	-	-	-	-	65	103	-	-
CCOc1ccccc1NC(=O)CCCNC(=O)Cn1cnc2sc(C)c(C)c2c1=O	-	-	-	-	-	59	-	-	-
Cc1ccccc1-c1cc(C(=O)Nc2sc(C)c(C)c2C(N)=O)c2ccccc2n1	-	-	-	-	-	-	.	.	.
COc1ccc(S(=O)(=O)N2CCOC2CNC(=O)C(=O)NCCc2ccccc2)cc1 (stereo unspecified)	-	-	-	-	-	-	.	.	.
CCCOc1ccc(/C=N/Nc2ccccc2[N+](=O)[O-])c(OCCC)c1	-	-	-	-	-	81.3	113.5	-	-
CCOC(=O)c1c(C)[nH]c(N=Nc2ccccc2Cl)c1C	-	-	-	-	-	65	105	-	-
COc1cc(NC(=O)c2cccs2)c(OC)cc1NC(=O)CCC(=O)Nc1ccc(C)cc1	-	-	-	-	-	68	108	-	-
CC(C)c1ccccc1NC(=O)COC(=O)c1c2c(nc3ccccc13)CCN(Cc1ccccc1)C2	-	-	-	-	-	54	-	-	-
CCc1ccc(OCC(=O)N/N=C(\C)c2ccc(-n3ccnc3)cc2)cc1	-	-	-	-	-	55	90	-	-
COc1cc2c(cc1NC(=S)NC(=O)c1c(OC)cccc1OC)oc1ccccc12	-	-	-	-	-	105	106	-	-
CN1/C(=C\C=C(/C#N)C(=O)Nc2ccc(Cl)cc2)C(C)(C)c2ccccc21	-	-	-	-	-	-	.	.	.
COC(=O)COc1cccc(NC(=O)c2ccc(Cl)cc2)c1	-	-	-	-	-	51	-	-	.
C=CS(=O)(=O)N(Cc1ccc(C)cc1)[C@@H](CO)C(=O)OC	-	.	-	.	.	.	.	.	.
CC1=C[C@]2(CN(CC3CC3)C3=N[C@H](c4ccccc4)CC(=O)N32)n2c(=O)n(-c3ccccc3)c(=O)n2C1	-	.	-	.	.	.	.	.	.
CCCCc1ccc(N=N/C(C(=O)Nc2cc(OC)c(NC(C)=O)cc2OC)=C(/C)O)cc1	-	-	-	-	-	96	-	-	.
CCCC(=O)N1CCC(C(=O)NC2CCCc3ccccc32)CC1 (stereo unspecified)	-	.	-	.	.	.	.	.	.
COc1cc(NC(=O)c2ccco2)c(OC)cc1NC(=O)Nc1ccccc1Cl	-	-	-	-	-	82	114	-	-
CC1C=CC=CCCC=CC=CC=CC=CC(OC2O[C@H](C)[C@@H](O)[C@H](N)[C@@H]2O)CC(O)C(C(=O)O)C(O)CC(=O)CC(O)C(O)CCC(O)CC(O)CC(O)CC(=O)OC(C)C(C)C1O (stereo partly specified)	-	.	-	.	.	.	.	.	.
C/C(=N\NC(=O)c1cc(-c2ccccc2)nc2ccccc12)c1ccc(Cl)cc1	-	.	-	.	.	.	.	.	.
CCOC(=O)CC[C@@]1(C(=O)OCC)C[C@@H](CC(=O)NCCCOC)C(=O)N2CCCC=C21	-	.	-	.	.	.	.	.	.
CCN(CC)S(=O)(=O)c1cccc(C(=O)N[C@H](C(=O)OCC(N)=O)C(C)C)c1	-	-	-	-	-	-	.	.	.
CCOc1ccc(CCNC(=O)c2cc3sc(Cl)cc3n2C)cc1OCC	-	-	-	-	-	88.9	106.8	-	-
Cc1cc(C(=O)Nc2ccc(Cl)c(Cl)c2)n(-c2ccccc2)n1	-	.	-	.	.	.	.	.	.
CCOc1ccccc1NC(=O)N1CCCC1C(=O)NCc1cccs1 (stereo unspecified)	-	-	-	-	-	74	94	-	-

Screening data (PubChem BioAssay)
